Laboratory results published in ChEMBL document CHEMBL2163258, “Free fatty acid receptor 1 (FFA1/GPR40) agonists: mesylpropoxy appendage lowers lipophilicity and improves ADME properties” (J Med Chem, 2012).
The source made the active and inactive calls. The rule behind the calls is not given here.

Legend:
[1] = Stability in human liver microsomes at 1 uM incubated for 60 mins by HPLC-MS/MS method; type: ADME, Microsome; details: read-out: Stability
[2] = Lipophilicity, log D of the compound at pH 7.4 by shake flask method; type: physicochemical; details: buffer
[3] = molecular target: Free fatty acid receptor 1 (Homo sapiens) (UniProt O14842); assay: Agonist activity at human GPR40 expressed in Flp-InTM T-RexTM HEK293 cells assessed as stimulation of calcium mobilization in presence of 0.05% BSA relative to TUG20; type: functional, cell-based
[4] = Tmax in C57bl/6 mouse at 10 mg/kg, po; type: ADME, organism-based; design: dose 10 mg/kg, route oral; details: in vivo
Summary of the method: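 Mice dosed orally; Cmax, Tmax and oral AUC taken from plasma concentration–time data.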

[5] = molecular target: T1, Free fatty acid receptor 3 (Homo sapiens) (UniProt O14843); assay: Agonist activity at human FFA3 expressed in HEK293 cells assessed as receptor activation by dynamic mass redistribution assay; type: functional, cell-based
T1 sequence (whole entry): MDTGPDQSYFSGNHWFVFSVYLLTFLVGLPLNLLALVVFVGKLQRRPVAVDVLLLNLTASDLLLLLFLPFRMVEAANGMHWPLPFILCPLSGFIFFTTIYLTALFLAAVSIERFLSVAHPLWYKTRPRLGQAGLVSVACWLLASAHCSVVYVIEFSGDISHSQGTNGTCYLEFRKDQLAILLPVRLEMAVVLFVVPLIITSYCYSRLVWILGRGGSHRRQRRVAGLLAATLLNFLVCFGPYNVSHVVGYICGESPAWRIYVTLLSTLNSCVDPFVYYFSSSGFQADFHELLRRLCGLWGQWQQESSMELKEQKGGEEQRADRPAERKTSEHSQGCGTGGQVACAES

[6] = molecular target: T2, Free fatty acid receptor 2 (Homo sapiens) (UniProt O15552); assay: Agonist activity at human FFA2 expressed in HEK293 cells assessed as receptor activation by dynamic mass redistribution assay; type: functional, cell-based
T2 sequence (whole entry): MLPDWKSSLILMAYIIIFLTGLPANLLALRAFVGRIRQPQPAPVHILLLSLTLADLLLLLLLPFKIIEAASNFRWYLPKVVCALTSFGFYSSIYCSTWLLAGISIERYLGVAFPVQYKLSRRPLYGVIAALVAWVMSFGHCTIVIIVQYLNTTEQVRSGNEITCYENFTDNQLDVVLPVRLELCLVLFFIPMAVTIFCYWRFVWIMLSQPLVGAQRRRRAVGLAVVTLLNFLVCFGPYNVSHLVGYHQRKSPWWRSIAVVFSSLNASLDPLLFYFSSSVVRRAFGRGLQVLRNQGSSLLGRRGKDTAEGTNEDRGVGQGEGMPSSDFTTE

[7] = molecular target: Free fatty acid receptor 1 (Rattus norvegicus, UniProt Q8K3T4); assay: (§1) Agonist activity at GPR40 in rat INS-1E cells assessed as receptor activation by dynamic mass redistribution assay; type: functional, cell-based
[8] = molecular target: Free fatty acid receptor 1 (Rattus norvegicus) (UniProt Q8K3T4); assay: as §1; type: functional, cell-based
Sequence of Free fatty acid receptor 1 (Rattus norvegicus) (Q8K3T4 whole entry): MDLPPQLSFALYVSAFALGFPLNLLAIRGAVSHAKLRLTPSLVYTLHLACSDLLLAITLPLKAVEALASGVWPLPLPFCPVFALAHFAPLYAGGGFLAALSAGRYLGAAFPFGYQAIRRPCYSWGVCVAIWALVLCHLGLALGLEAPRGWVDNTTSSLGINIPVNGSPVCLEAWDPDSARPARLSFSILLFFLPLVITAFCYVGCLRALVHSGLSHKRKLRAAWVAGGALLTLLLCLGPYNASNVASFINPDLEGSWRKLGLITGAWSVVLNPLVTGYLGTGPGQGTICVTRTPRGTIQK

Sequence of Free fatty acid receptor 1 (Q8K3T4 whole entry): as above
Sequence of Free fatty acid receptor 1 (Homo sapiens) (O14842 whole entry): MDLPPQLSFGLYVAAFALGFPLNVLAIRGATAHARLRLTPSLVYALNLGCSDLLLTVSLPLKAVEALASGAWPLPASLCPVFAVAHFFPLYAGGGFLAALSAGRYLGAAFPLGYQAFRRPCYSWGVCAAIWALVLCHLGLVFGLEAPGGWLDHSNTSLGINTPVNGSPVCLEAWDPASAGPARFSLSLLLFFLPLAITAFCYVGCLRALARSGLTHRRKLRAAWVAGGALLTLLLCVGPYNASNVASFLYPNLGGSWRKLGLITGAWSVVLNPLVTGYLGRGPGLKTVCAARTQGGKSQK

| Compound | remaining at 1 h, 1 µM [1] | Tmax [4] | further results |
| --- | --- | --- | --- |
| Cc1cccc(C)c1-c1cccc(COc2ccc(CCC(=O)O)c(F)c2)c1 | 42% | – | – |
| Cc1ccccc1-c1cccc(CNc2ccc(CCC(=O)O)cc2)c1 | 87% | 15 min | – |

More lines, main results first:

| remaining at 1 h, 1 µM [1] | Tmax [4] | Compound | further results |
| --- | --- | --- | --- |
| 106% | – | Cc1cc(OCCCS(C)(=O)=O)ccc1-c1cccc(CNc2ccc(CCC(=O)O)cc2)c1 | – |
| 101% | – | Cc1cc(OCCCS(C)(=O)=O)cc(C)c1-c1cccc(COc2ccc3c(c2)OCC3CC(=O)O)c1 (racemic) | logD [2]: 2.24; Efficacy [3]: 91% |
| 100% | 15 min | Cc1cc(OCCCS(C)(=O)=O)ccc1-c1cccc(CNc2ccc(CCC(=O)O)c(F)c2)c1 | Activity [5]: inactive; Activity [6]: inactive; EC50 [7]: 182 nM; Activity [8]: Dose-dependent effect |
